This is an account of results in ChEMBL document CHEMBL1128501, “Synthesis and biological evaluation of 14-alkoxymorphinans. 11. 3-Hydroxycyprodime and analogues: opioid antagonist profile in comparison to cyprodime” (J Med Chem, 1995).

For orientation: Ki means the dissociation constant of the complex between target and ligand, obtained from inhibition or displacement. A lower Ki goes with a stronger hold on the target.

Bounds are passed on as bounds.

In assay [1] the target is T1, Mu-type opioid receptor (Cavia porcellus, UniProt P97266). Briefly: Binding affinity was evaluated by measuring the ability to displace [3H]DAMGO radioligand binding from Opioid receptor mu 1 in guinea pig brain membranes. The format is cell membranes, Membrane. The essentials: (§1)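 Radioligand displacement in guinea pig brain homogenates in 50 mM Tris-HCl, pH 7.4, for 40 min at 25 °C. Radioligands were [3H]DAMGO for μ, [3H]U69593 for κ and [3H]DPDPE for δ sites. Result given as Ki.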
T1 sequence (P97266 whole entry): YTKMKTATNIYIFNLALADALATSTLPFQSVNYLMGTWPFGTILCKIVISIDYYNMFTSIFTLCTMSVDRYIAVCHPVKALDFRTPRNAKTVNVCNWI

The target of assay [2] is T2, Kappa-type opioid receptor (Cavia porcellus, UniProt P41144). Description: […] binding affinity was evaluated by measuring the ability to displace [3H]U-69593 radioligand binding from Opioid receptor kappa 1 in guinea pig brain membranes. On the set-up: species or system Membrane. The essentials: as §1
T2 sequence (P41144 whole entry): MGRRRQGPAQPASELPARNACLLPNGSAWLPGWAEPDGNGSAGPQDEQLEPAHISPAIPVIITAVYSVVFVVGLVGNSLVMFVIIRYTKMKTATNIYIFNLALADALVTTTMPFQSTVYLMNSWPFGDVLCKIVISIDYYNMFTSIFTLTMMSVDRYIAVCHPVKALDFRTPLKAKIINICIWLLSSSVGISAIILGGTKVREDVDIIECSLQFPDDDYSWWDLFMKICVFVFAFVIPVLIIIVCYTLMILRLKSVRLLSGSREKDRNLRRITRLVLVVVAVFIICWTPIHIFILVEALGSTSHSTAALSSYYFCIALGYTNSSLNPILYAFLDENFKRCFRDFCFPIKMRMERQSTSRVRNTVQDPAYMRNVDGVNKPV
The target of assay [3] is Delta-type opioid receptor (Mus musculus) (UniProt P32300). Description: Binding affinity was evaluated by measuring the ability to displace DPDPE radioligand binding from delta opioid receptor in mouse vas deferens preparation. The essentials:
(§2)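 Electrically stimulated isolated mouse vas deferens. Test compound was given as antagonist against agonist-induced responses: DAMGO for μ, DPDPE for δ, and CI977 or other κ agonists for κ. Ke = [antagonist]/(DR − 1), where DR is the ratio of equiactive agonist concentrations with and without antagonist.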

Assay [4] concerns the target Mu-type opioid receptor (Mus musculus) (UniProt P42866). Briefly: Binding affinity was evaluated by measuring the ability to displace [3H]-DAMGO radioligand binding from Opioid receptor mu 1 in mouse vas deferens preparation. The essentials:
as §2

Assay [5] concerns the target Kappa-type opioid receptor (Mus musculus) (UniProt P33534). Briefly: Binding affinity was evaluated by measuring the ability to displace CI977 radioligand binding from Opioid receptor kappa 1 in mouse vas deferens preparation. The essentials: as §2
Assay [6] has the same target. Briefly: Binding affinity for kappa opioid receptor against agonist (CI977) in mouse vas deferens preparation. The essentials:
as §2

The target is the same in assay [7]. Briefly: Binding affinity for kappa opioid receptor against agonist (dynorphine) in mouse vas deferens. The format is tissue-based. The essentials:
as §2

The target of assay [8] is Kappa-type opioid receptor (Cavia porcellus) (UniProt P41144). Briefly: Binding affinity for kappa opioid receptor against agonist (trifluadom) in guinea pig ileum preparations. The format is tissue-based. A digest of the protocol: (§3)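 Myenteric-plexus longitudinal muscle of guinea pig ileum. Test compound was given as antagonist against κ agonist responses. Ke = [antagonist]/(DR − 1), where DR is the ratio of equiactive agonist concentrations with and without antagonist, from separate determinations.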
Chain of Kappa-type opioid receptor (Cavia porcellus) (P41144 whole entry): as above

Assay [9] has the same target. Briefly: Binding affinity for kappa opioid receptor against agonist (U-69,593) in guinea pig ileum preparations. The assay is classed as tissue-based. The essentials: as §3
The target in assay [10] is Delta-type opioid receptor (Mus musculus) (UniProt P32300). Briefly: Binding affinity was evaluated by measuring the ability from displace DPDPE radioligand binding from delta opioid receptor in mouse vas deferens preparation. The essentials:
as §2

Assay [11] addresses T2, Kappa-type opioid receptor. Briefly: Binding affinity was evaluated by measuring the ability to displace [3H]U-69593 radioligand binding from Opioid receptor kappa 1 in guinea pig brain membranes. The format is cell membranes, Membrane. The essentials: as §1
The target of assay [12] is Mu-type opioid receptor (Mus musculus) (UniProt P42866). Description: […] binding affinity was evaluated by measuring the ability from displace [3H]DAMGO radioligand binding to mu opioid receptor in mouse vas deferens preparation. The essentials:
as §2

For assay [13], the target named is Kappa-type opioid receptor (Cavia porcellus) (UniProt P41144). Briefly: Binding affinity for kappa opioid receptor against agonist (ethylketocyclazocine) in guinea pig ileum preparations. The format is tissue-based. The essentials: as §3
Assay [14] addresses Kappa-type opioid receptor (Mus musculus) (UniProt P33534). Description: Binding affinity was evaluated by measuring the ability from displace CI977 radioligand binding to Opioid receptor kappa 1 in mouse vas deferens preparation. The essentials: as §2
The target is the same in assay [15]. Description: Binding affinity for kappa opioid receptor against agonist (U-69,593) in mouse vas deferens preparation. A digest of the protocol:
as §2

Assay [16] deals with Kappa-type opioid receptor (Cavia porcellus) (UniProt P41144). Briefly: Binding affinity for kappa opioid receptor against agonist (CI977) in guinea pig ileum preparations. The assay is classed as tissue-based. The essentials:
as §3

In assay [17] the target is Kappa-type opioid receptor (Mus musculus) (UniProt P33534). Description: Binding affinity for kappa opioid receptor against agonist (ethylketocyclazocine) in mouse vas deferens. The assay is classed as tissue-based. The essentials:
as §2

Assay [18] has as its target T1, Mu-type opioid receptor. Description: […] binding affinity was evaluated by measuring the ability to displace [3H]DAMGO radioligand binding from Opioid receptor mu 1 in guinea pig brain membranes. On the set-up: species or system Membrane. A digest of the protocol:
as §1

Chain of Kappa-type opioid receptor (Mus musculus) (P33534 whole entry): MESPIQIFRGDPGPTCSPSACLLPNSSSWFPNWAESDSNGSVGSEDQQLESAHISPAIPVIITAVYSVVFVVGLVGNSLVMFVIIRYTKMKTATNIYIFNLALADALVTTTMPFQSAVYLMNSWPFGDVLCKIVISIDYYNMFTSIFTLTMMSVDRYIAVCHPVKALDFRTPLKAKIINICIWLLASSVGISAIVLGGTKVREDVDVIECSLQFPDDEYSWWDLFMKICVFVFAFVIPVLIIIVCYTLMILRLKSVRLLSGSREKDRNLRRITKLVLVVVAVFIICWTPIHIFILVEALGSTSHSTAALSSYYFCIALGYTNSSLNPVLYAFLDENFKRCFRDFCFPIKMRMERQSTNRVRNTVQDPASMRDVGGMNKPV
Chain of Mu-type opioid receptor (Mus musculus) (P42866 whole entry): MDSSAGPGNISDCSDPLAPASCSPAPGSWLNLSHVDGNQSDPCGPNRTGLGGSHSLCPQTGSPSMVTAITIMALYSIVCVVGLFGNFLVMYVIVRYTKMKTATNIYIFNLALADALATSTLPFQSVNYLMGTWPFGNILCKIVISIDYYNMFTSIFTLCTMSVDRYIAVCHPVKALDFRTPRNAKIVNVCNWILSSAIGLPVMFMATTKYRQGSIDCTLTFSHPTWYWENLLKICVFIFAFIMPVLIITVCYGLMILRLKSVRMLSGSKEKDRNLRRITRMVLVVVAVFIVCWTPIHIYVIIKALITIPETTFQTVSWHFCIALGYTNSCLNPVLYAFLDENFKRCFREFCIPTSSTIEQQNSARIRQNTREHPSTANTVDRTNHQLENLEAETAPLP
Chain of Delta-type opioid receptor (Mus musculus) (P32300 whole entry): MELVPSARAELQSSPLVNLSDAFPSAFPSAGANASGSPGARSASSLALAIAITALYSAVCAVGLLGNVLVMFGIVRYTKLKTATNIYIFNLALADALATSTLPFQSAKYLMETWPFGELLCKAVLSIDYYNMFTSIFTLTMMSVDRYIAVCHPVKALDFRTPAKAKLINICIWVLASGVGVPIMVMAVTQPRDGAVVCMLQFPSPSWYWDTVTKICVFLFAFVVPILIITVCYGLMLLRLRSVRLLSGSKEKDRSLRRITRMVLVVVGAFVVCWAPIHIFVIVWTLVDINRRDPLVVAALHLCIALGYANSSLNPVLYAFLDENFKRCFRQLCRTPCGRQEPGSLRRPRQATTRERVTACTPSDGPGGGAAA

For the compound `C=CCN1CCC23CC(=O)CC[C@@]2(OC)C1Cc1ccc(O)c(OC)c13` (stereo not given in full), the values for the Ki in [1] and in assay [2] were 7.29 nM and 25.4 nM, respectively. Further, the Ke in assay [3] is 2270 nM; in assay [4], 4.6 nM; in [5], 4.67 nM.

Take `COc1c(O)ccc2c1C13CCN(CC4CC4)C(C2)[C@]1(OC)CCC(=O)C3` (stereo not given in full): the Ki in assay [1] worked out at 6.15 nM; in [11], 4.18 nM. The Ke was determined as 368 nM in [6]; 450 nM in [7]; 1010 nM in [8]; 97.5 nM in [9]; 316 nM in assay [10]; 5.62 nM in assay [12]. Besides, the Ke in [13] was determined as 3.95 nM; in assay [14] it was 368 nM; in assay [15], 354 nM; in [16] it was 284 nM; in assay [17], 910 nM.

On to `COc1cccc2c1[C@]13CCN(CC4CC4)[C@H](C2)[C@]1(OC)CCC(=O)C3` [CYPRODIME], for which the Ki in assay [1] was 23.7 nM; in assay [2] it was 105 nM.

For the compound `CCCCOc1c(O)ccc2c1C13CCN(CC4CC4)C(C2)[C@]1(OC)CCC(=O)C3` (stereo not given in full), the Ke is over 10000 nM in assay [3], 24.9 nM in assay [4] and 174 nM in assay [5]. Also, the figures for the Ki in [11] and in [18] were 13 nM and 10.9 nM, respectively.

For `CCO[C@@]12CCC(=O)CC13CCN(CC1CC1)C2Cc1ccc(O)c(OC)c13` (stereo not given in full), the Ki in assay [1] was found to be 1.42 nM; in assay [2], 5.46 nM. Further, the values for the Ke in [3], in assay [4] and in assay [5] were 106 nM, 2.92 nM and 233 nM, respectively.

As for `COc1c(O)ccc2c1C13CCN(CC4CC4)C(C2)[C@]1(O)CCC(=O)C3` (stereo not given in full), the Ke is 8920 nM in [3], 93.8 nM in [4] and 243 nM in assay [5]. Besides, the Ki in assay [11] was determined as 23 nM; in assay [18] it was 54.4 nM.
